A selection: hits, their analogues and other compounds. The true share with any hit is near 3%.
SENP8 block-1 – inhibitors of human SENP8 protease; Q96LD8; recombinant SENP8, Nedd8 substrate fluorescence; inhibition, % at 20 µM; hit rate 0.64% among 360,000; AID 602440; in the data active = inhibition mostly above about 40%, no sharp cut-off; inactive = mostly below about 27%
SENP7 block – SENP7 protease inhibition | Q9BQF6 | recombinant SENP7, Z-RLRGG-aminoluciferin luminescence, 40 min | inhibition, % at 5 µM | hit rate 1.5% among 330,000 | AID 434973;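 active = inhibition above about 50% at the single test dose, limit read from the data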;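 note: plate controls were DMSO with enzyme for no effect and no enzyme buffer wells for full effect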
UBC13 inh – inhibitors of human UBC13 polyubiquitin chain formation; hit rate 0.47% among 330,000; inhibition, % at 20 µM; TR-FRET; P61088; in the data active = inhibition above about 45%, passing the limit was not always enough
SENP8 block-2 – inhibitors of human SENP8 protease; Q96LD8; purified SENP8, Z-RLRGG-aminoluciferin cleavage, luminescence; inhibition, % at 10 µM; hit rate 1.2% among 330,000; AID 2540; in the data active = inhibition above about 50%
Apaf1 inhib – blocks human Apaf-1 apoptosome activity | O14727 | AID 489030 | hit rate 0.71% among 330,000 | reconstituted apoptosome caspase-3 activity, DEVD-Rh110 fluorescence | inhibition, % at 20 µM; active = inhibition of at least 40% at 20 µM;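 note: plate controls were DMSO wells for no effect and DEVD-CHO caspase inhibitor wells for full effect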
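System: reconstituted apoptosome with Apaf-1, cytochrome c, caspase-9, procaspase-3, dATP; Signal: Rh110 fluorescence intensity; Schedule: 30 min compound preincubation, 50 min activation, room temperature; Reagent: cytochrome c trigger plus (Z-DEVD)2-Rh110 caspase-3 substrate.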
SENP6 inh – blocks the human protease SENP6; Q9GZR1; Recombinant SENP6 catalytic domain, aminoluciferin luminescence; inhibition, % at 10 µM; hit rate 1.8% among 330,000;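 active = inhibition above about 50% at the single tested dose, limit read from the data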;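 note: plate controls were DMSO wells with enzyme for no effect and DMSO wells lacking enzyme for full effect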
Target sequence (Q9GZR1 628-1112 limits assumed): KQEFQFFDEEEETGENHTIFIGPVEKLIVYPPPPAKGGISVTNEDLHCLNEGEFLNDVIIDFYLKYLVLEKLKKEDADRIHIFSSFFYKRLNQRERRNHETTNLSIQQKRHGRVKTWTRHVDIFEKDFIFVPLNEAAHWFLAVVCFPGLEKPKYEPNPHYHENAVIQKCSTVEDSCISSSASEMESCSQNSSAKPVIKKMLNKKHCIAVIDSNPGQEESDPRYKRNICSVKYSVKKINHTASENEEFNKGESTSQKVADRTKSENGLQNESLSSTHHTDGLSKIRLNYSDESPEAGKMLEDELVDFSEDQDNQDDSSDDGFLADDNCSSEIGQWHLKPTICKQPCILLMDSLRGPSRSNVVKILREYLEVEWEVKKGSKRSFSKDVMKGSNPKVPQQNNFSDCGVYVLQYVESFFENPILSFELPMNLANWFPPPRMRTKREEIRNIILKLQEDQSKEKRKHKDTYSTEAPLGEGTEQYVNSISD
SENP8 conf – SENP8 (human) inhibition, single concentration confirmation | inhibition, % at 25 µM | AID 624319 | purified SENP8, Nedd8-AMC/pro-Nedd8 cleavage fluorescence, 30 min | hit rate 15% among 1,400 | shares compounds with SENP8 block-1; in the data active = inhibition mostly above about 39%, no sharp cut-off; inactive = mostly below about 34%
* hit, by the source's call; / = no result shown.

SMILES | SENP8 block-1 | SENP7 block | UBC13 inh | SENP8 block-2 | Apaf1 inhib | SENP6 inh | SENP8 conf
Cc1nnc(SCc2ccccc2)nc1/C=C/NOCc1ccc(Cl)cc1Cl | 54* | 5 | -11 | 1 | 5 | 21 | 40
Cc1cc(C)c(C(=O)C(C)OC(=O)c2ccc(Cl)nc2)cc1C (centres undefined) | 2 | -4 | 2 | -1 | 21 | -3 | /
CCOC(=O)c1ccc(N2C(=O)CC(C(=O)OC)=C2C)cc1 | 1 | -7 | -4 | -7 | 18 | -9 | /
CC1=NN(c2nc3ccccc3[nH]2)C(=O)C1Cc1ccccc1 (centres undefined) | 16 | 7 | -4 | -9 | -19 | -17 | /
Cc1ccc(C(=O)COc2ccccc2-c2ccccc2)cc1 | 45* | 6 | 2 | 5 | 12 | 7 | 13
CCOC(=O)c1c(C)[nH]c(C(=O)COC(=O)[C@H](C)N2C(=O)C3CCCCC3C2=O)c1C (some centres undefined) | 5 | / | / | / | / | / | /
Cc1ccc(C(=O)N/C(=C/c2ccc(-c3cccc([N+](=O)[O-])c3)o2)C(=O)NC(C)C)cc1 | 47* | 2 | -6 | 4 | 19 | -4 | 12
CCC1CCCCN1CCCNC(=O)C1CCN(c2nnc(-n3cccc3)s2)CC1 (centres undefined) | 14 | -6 | 13 | 14 | 20 | -4 | /
C[C@@H]1CN(c2nc3nonc3nc2N2CCSCC2)C[C@H](C)O1 | 41* | -5 | 4 | 1 | -5 | -4 | 19
COc1ccc(N2CC(C(=O)N[C@@H](C)C(=O)NC3CCCC3)CC2=O)cc1 (some centres undefined) | 11 | -14 | -8 | -10 | 5 | 9 | /
CC1CCN(c2ccc(C(=O)NCc3ccco3)cc2[N+](=O)[O-])CC1 | 42* | 6 | -8 | -4 | 7 | -5 | 28
CCOC(=O)N1CCC(Nc2ccc(N3C(=O)C4CCCCC4C3=O)cc2[N+](=O)[O-])CC1 (centres undefined) | 38* | 8 | -39 | 1 | 18 | -22 | 22
CCc1ccc(NC(=O)NCCN2CCc3ccccc3C2)cc1 | 45* | -2 | 14 | -4 | -7 | 0 | 16
CC(C)OC(=O)CSc1nnc(-c2ccccn2)n1-c1ccccc1 | 45* | -5 | -3 | -4 | 8 | -17 | 12
CCOC(=O)[C@]12CCCC=C1N(CCC1=CCCCC1)C(=O)[C@H](CC(=O)NCCCN1CCCC1=O)C2 | 42* | / | / | / | / | / | 9
O=c1cc(-c2ccc([N+](=O)[O-])cc2)c2cc3c(cc2[nH]1)OCCO3 | 42* | -9 | -4 | 0 | 8 | 0 | 16
Cc1cccc(NC(=O)NCC2CC2)c1 | 24 | / | / | / | / | / | /
CC(C)[C@H](Nc1ccc(C(F)(F)F)cc1[N+](=O)[O-])C(=O)O | 41* | 5 | -4 | 2 | -1 | -10 | 22
O=C(COC(=O)CNC(=O)C1CCCCC1)Nc1ccccc1Cl | 21 | 11 | -4 | 4 | 2 | 10 | /
NCCNC(=O)c1c(NC(=O)c2ccccc2)sc2c1CCCC2 | -149 | 4 | 11 | -4 | 10 | 0 | /
Cc1nc(SCC(=O)O)c2oc3ccccc3c2n1 | 47* | 6 | -4 | 6 | 2 | -9 | 12
CCOC(=O)COc1ccc(/C=C2/SC(=Nc3ccccc3)N(Cc3cccnc3)C2=O)cc1OC | 43* | 8 | 0 | -1 | 13 | -2 | 19
Cc1c(Cl)cccc1NC(=O)C(=O)NNC(=O)c1ccccc1F | 7 | 3 | -9 | -2 | 1 | 5 | /
O=C(CCN1C(=O)/C(=C/c2ccc(F)cc2)SC1=S)Nc1cc([N+](=O)[O-])ccc1O | 31 | -3 | -28 | -9 | 15 | 1 | /
COc1cc(CCC(O)CC(=O)CCc2ccccc2)ccc1O (centres undefined) | 46* | 8 | 1 | -14 | -7 | -16 | 15

From PubChem BioAssay
